Experiments:
[1] = molecular target: T1, Angiotensin-converting enzyme (Rattus norvegicus) (UniProt P47820); assay: Inhibitory activity was determined against Angiotensin I converting enzyme; type: functional
T1 sequence (whole entry): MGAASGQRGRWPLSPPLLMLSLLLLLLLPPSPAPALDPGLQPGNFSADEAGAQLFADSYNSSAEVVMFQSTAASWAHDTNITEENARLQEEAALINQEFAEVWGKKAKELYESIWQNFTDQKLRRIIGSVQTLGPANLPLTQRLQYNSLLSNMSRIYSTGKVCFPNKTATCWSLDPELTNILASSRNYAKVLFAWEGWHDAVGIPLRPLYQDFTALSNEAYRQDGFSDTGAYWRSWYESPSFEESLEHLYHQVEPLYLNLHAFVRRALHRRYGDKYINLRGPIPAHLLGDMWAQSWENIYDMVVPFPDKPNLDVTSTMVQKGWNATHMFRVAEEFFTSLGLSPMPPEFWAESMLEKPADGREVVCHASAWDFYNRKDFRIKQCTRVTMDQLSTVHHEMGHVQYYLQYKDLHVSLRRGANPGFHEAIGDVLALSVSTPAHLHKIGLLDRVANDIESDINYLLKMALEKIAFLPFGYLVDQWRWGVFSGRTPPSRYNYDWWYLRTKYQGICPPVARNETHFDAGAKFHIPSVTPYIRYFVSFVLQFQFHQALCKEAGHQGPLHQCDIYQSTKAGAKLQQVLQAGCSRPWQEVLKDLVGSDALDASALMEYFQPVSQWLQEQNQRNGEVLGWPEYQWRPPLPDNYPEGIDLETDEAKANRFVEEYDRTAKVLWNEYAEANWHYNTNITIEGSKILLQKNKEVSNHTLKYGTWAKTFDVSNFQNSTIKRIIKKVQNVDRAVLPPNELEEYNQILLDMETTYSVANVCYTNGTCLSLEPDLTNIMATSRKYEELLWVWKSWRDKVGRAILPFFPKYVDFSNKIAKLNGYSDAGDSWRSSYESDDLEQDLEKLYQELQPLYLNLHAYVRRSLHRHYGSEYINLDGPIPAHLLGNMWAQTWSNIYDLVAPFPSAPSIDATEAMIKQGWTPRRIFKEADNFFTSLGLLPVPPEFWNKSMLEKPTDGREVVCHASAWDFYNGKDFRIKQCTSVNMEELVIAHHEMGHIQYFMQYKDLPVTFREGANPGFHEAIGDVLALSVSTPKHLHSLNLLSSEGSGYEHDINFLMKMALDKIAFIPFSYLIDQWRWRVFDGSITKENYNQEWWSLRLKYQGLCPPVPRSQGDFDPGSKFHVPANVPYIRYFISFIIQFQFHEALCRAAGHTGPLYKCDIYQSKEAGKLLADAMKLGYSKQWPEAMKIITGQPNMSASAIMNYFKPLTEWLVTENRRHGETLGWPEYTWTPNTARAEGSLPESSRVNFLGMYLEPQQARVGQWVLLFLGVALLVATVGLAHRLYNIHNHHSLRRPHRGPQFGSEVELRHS

Rattus norvegicus [2] = assay: Percent decrease in angiotensin I pressor response was measured in rat, administered intravenously at dose 0.090 mg/kg; type: functional; conditions: dose 0.09 mg/kg; route intravenous
Procedure, shortened: (§1)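 Anesthetized (pentobarbital Na 15 mg/kg + barbital 220 mg/kg ip), tracheotomized male Charles River CD rats, 380–500 g, femoral cannulas, heated board at 37 °C. Control pressor responses to angiotensin I 0.3 μg/kg then angiotensin II 0.1 μg/kg iv; drug iv in 0.9% saline (free base), AI and AII repeated at 5-min intervals, cumulative 0.01–0.81 mg/kg. Peak arterial pressure rise versus control.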

Rattus norvegicus [3] = assay: Percent change was determined in bradykinin depressor response in anesthetized normotensive rat, administered intravenously at dose 0.010 mg/kg; type: functional; conditions: dose 0.01 mg/kg; route intravenous
Procedure, shortened: (§2)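 Male Charles River CD rats (380–500 g), pentobarbital Na 15 mg/kg plus barbital 220 mg/kg ip, tracheotomized, femoral artery/vein cannulated, kept at 37 °C. Control bradykinin 1 μg/kg iv depressor response, separate from angiotensin tests; drug iv in 0.9% saline (1 mL/kg, free base) 10 min later, Bk 5 min after each cumulative dose (0.0033–0.27 mg/kg). Maximum fall in arterial pressure versus control response; N = 8.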

Rattus norvegicus [4] = assay: Decrease in systolic blood pressure of Spontaneous Hypertensive Rats (SHR) pretreated with hydrochlorothiazide upon oral administration at 10 mm/kg; type: functional, Artery
Procedure, shortened: (§3)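 Male SHR, 13 weeks old, given HCTZ 25 mg/kg po in 0.25% methylcellulose daily for 3 days. Drug given orally in water (5 mL/kg) 1 h after the third dose. Tail-cuff systolic pressure and pulse-count heart rate taken 1.5 h later after 20 min warming at 38 °C. ANOVA with Duncan's test; ED30 by linear regression.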

Rattus norvegicus [5] = assay: Change in heart rate was determined at a dose 3 mg/kg; type: functional; procedure, shortened: as §3
Rattus norvegicus [6] = assay: Percent decrease in angiotensin I pressor response was measured in rat, administered intravenously at dose 0.010 mg/kg; type: functional; conditions: dose 0.01 mg/kg; route intravenous; procedure, shortened: as §1
Rattus norvegicus [7] = assay: Activity against the bradykinin Response in anesthetized normotensive rat, administered intravenously at dose 0.030 mg/kg; type: functional; conditions: dose 0.03 mg/kg; route intravenous
Procedure, shortened: (§4)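 Anesthetized (pentobarbital/barbital ip) male Charles River CD rats, 380–500 g, kept at 37 °C. Femoral artery blood pressure recorded. Control depressor response to bradykinin 1 μg/kg iv, then cumulative iv drug in 0.9% saline (1 mL/kg), 0.0033–0.27 mg/kg. Bk challenge 5 min after each dose. ED50 = dose giving a 50% change from control, by linear regression; N = 8.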

Rattus norvegicus [8] = assay: Percent decrease in angiotensin I pressor response was measured in rat, administered intravenously at dose 0.27 mg/kg; type: functional; conditions: route intravenous; procedure, shortened: as §1
Rattus norvegicus [9] = assay: Activity against the bradykinin Response in anesthetized normotensive rat, administered intravenously at dose 0.010 mg/kg; type: functional; conditions: dose 0.01 mg/kg; route intravenous; procedure, shortened: as §4
Rattus norvegicus [10] = assay: Hypotensive activity was determined in low-sodium treated rat, dose 10 mg/kg administered orally at 2 hr; type: functional; conditions: route oral
Procedure, shortened: (§5)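 Male CD rats, 11 weeks old, kept on a sodium-deficient diet for 3 weeks and fasted overnight, were dosed orally with aqueous solutions (5 mL/kg), water as control. Systolic pressure measured by tail cuff at the stated post-dose time. ANOVA with Duncan's test.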

Rattus norvegicus [11] = assay: Percent change was determined in bradykinin depressor response n anesthetized normotensive rat, administered intravenously at dose 0.090 mg/kg; type: functional; conditions: dose 0.09 mg/kg; route intravenous; procedure, shortened: as §2
Rattus norvegicus [12] = assay: Hypotensive activity was determined in low-sodium treated rat, dose 3 mg/kg administered orally at 2 hr; type: functional; conditions: route oral; procedure, shortened: as §5
Rattus norvegicus [13] = assay: Percent decrease in angiotensin I pressor response was measured in rat, administered intravenously at dose 0.030 mg/kg; type: functional; conditions: dose 0.03 mg/kg; route intravenous; procedure, shortened: as §1
Rattus norvegicus [14] = assay: Effect on vasopressor response caused by angiotensin I (AI) in anesthetized normotensive rat, administered intravenously at dose 0.27 mg/kg; type: functional; conditions: route intravenous
Procedure, shortened: (§6)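 Male Charles River CD rats, 380–500 g, anesthetized with pentobarbital Na 15 mg/kg plus barbital 220 mg/kg ip, held at 37 °C. Femoral artery pressure recorded. AI 0.3 μg/kg and AII 0.1 μg/kg given iv as challenges. Cumulative iv drug in saline, 0.01–0.81 mg/kg, each dose followed by AI/AII challenges at 5-min intervals. ED50 = 50% change from control response, by linear regression.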

[15] = Half life was determined; type: ADME; conditions: rat
Procedure, shortened: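 Rats anesthetized with pentobarbital/barbital received a single iv dose, 0.2 or 0.08 mg/kg. AI 0.3 μg/kg iv given at 5 min, then every 10 min for 210 min. Half-life = time for the AI pressor response to fall to 50% of its peak inhibition.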

Rattus norvegicus [16] = assay: Percent decrease in angiotensin I pressor response was measured in rat, administered intravenously at dose 0.81 mg/kg; type: functional; conditions: route intravenous; procedure, shortened: as §1
Rattus norvegicus [17] = assay: Effect on vasopressor response caused by angiotensin I (AI) in anesthetized normotensive rat, administered intravenously at dose 0.090 mg/kg; type: functional; conditions: dose 0.09 mg/kg; route intravenous; procedure, shortened: as §6
Rattus norvegicus [18] = species: Rattus norvegicus; assay: Effective dose was determined to increase the vasoResponse in rat; type: functional; procedure, shortened: as §4
Rattus norvegicus [19] = assay: Activity against the bradykinin Response in anesthetized normotensive rat, administered intravenously at dose 0.0033 mg/kg; type: functional; conditions: route intravenous; procedure, shortened: as §4
Rattus norvegicus [20] = assay: Percent change was determined in bradykinin depressor response in anesthetized normotensive rat, administered intravenously at dose 0.030 mg/kg; type: functional; conditions: dose 0.03 mg/kg; route intravenous; procedure, shortened: as §2
Rattus norvegicus [21] = assay: Decrease in systolic blood pressure of Spontaneous Hypertensive Rats (SHR) pretreated with hydrochlorothiazide upon oral administration at 30 mm/kg; type: functional, Artery; procedure, shortened: as §3
Rattus norvegicus [22] = assay: Activity against the bradykinin Response in anesthetized normotensive rat, administered intravenously at dose 0.090 mg/kg; type: functional; conditions: dose 0.09 mg/kg; route intravenous; procedure, shortened: as §4
Rattus norvegicus [23] = assay: Hypotensive activity was determined in low-sodium treated rat, dose 3 mg/kg administered orally at 5 hr; type: functional; conditions: route oral; procedure, shortened: as §5
Rattus norvegicus [24] = species: Rattus norvegicus; assay: Dose required to reduce systolic blood pressure by 30 mmHg; type: functional; conditions: Artery; procedure, shortened: as §3
Rattus norvegicus [25] = assay: Hypotensive activity was determined in low-sodium treated rat, dose 30 mg/kg administered orally at 5 hr; type: functional; conditions: route oral; procedure, shortened: as §5
Rattus norvegicus [26] = assay: Percent change was determined in bradykinin depressor response in anesthetized normotensive rat, administered intravenously at dose 0.0033 mg/kg; type: functional; conditions: route intravenous; procedure, shortened: as §4
Rattus norvegicus [27] = assay: Effective dose to produce AcE inhibition in rat, administered intravenously; type: functional; conditions: iv; procedure, shortened: as §6
Rattus norvegicus [28] = assay: Hypotensive activity was determined in low-sodium treated rat, dose 10 mg/kg administered orally at 5 hr; type: functional; conditions: route oral; procedure, shortened: as §5
Rattus norvegicus [29] = assay: Change in heart rate was determined at a dose 10 mg/kg; type: functional; procedure, shortened: as §3
Rattus norvegicus [30] = assay: Effect on vasopressor response caused by angiotensin I (AI) in anesthetized normotensive rat, administered intravenously at dose 0.030 mg/kg; type: functional; conditions: dose 0.03 mg/kg; route intravenous; procedure, shortened: as §6
Rattus norvegicus [31] = assay: Hypotensive activity was determined in low-sodium treated rat, dose 30 mg/kg administered orally at 2 hr; type: functional; conditions: route oral; procedure, shortened: as §5
Rattus norvegicus [32] = assay: Effect on vasopressor response caused by angiotensin I (AI) in anesthetized normotensive rat, administered intravenously at dose 0.81 mg/kg; type: functional; conditions: route intravenous; procedure, shortened: as §6
Rattus norvegicus [33] = assay: Effect on vasopressor response caused by angiotensin I (AI) in anesthetized normotensive rat, administered intravenously at dose 0.010 mg/kg; type: functional; conditions: dose 0.01 mg/kg; route intravenous; procedure, shortened: as §6
Rattus norvegicus [34] = assay: Decrease in systolic blood pressure of Spontaneous Hypertensive Rats (SHR) pretreated with hydrochlorothiazide upon oral administration at 3 mm/kg; type: functional, Artery; procedure, shortened: as §3
Rattus norvegicus [35] = assay: Change in heart rate was determined at a dose 30 mg/kg; type: functional; procedure, shortened: as §3

## CCOC(=O)[C@H](CCc1ccccc1)N[C@H](C)C(=O)N1C(=O)CC[C@H]1C(=O)O
[1]
  ED50: 4 mg/kg

## CCOC(=O)[C@H](CCc1ccccc1)N[C@@H](C)C(=O)N1CCC[C@H]1C(=O)O [ENALAPRIL]
Rattus norvegicus [2]
  Decrease: 60%
Rattus norvegicus [3]
  Change: 55%
Rattus norvegicus [4]
  Blood pressure: 169 mmHg
Rattus norvegicus [5]
  Heart rate: 378 beats min-1
Rattus norvegicus [6]
  Decrease: 14%
Rattus norvegicus [7]
  Response: -61 mmHg
Rattus norvegicus [8]
  Decrease: 81%
Rattus norvegicus [9]
  Response: -45 mmHg
Rattus norvegicus [10]
  Activity: 138 mmHg
Rattus norvegicus [11]
  Change: 107%
Rattus norvegicus [12]
  Activity: 148 mmHg
Rattus norvegicus [13]
  Decrease: 37%
Rattus norvegicus [14]
  Response: 8 mmHg
[15]
  half-life: 2.5 h
Rattus norvegicus [16]
  Decrease: 84%
Rattus norvegicus [17]
  Response: 17 mmHg
Rattus norvegicus [18]
  ED50: 0.0097 mg/kg
Rattus norvegicus [19]
  Response: -27 mmHg
Rattus norvegicus [20]
  Change: 110%
Rattus norvegicus [21]
  Blood pressure: 163 mmHg
Rattus norvegicus [22]
  Response: -60 mmHg
Rattus norvegicus [23]
  Activity: 128 mmHg
Rattus norvegicus [24]
  ED30: 1.5 mg/kg
Rattus norvegicus [25]
  Activity: 128 mmHg
Rattus norvegicus [26]
  Change: -7%
Rattus norvegicus [27]
  ED50: 0.066 mg/kg
Rattus norvegicus [28]
  Activity: 123 mmHg
Rattus norvegicus [29]
  Heart rate: 380 beats min-1
Rattus norvegicus [30]
  Response: 27 mmHg
Rattus norvegicus [31]
  Activity: 134 mmHg
Rattus norvegicus [32]
  Response: 7 mmHg
Rattus norvegicus [33]
  Response: 37 mmHg
Rattus norvegicus [34]
  Blood pressure: 199 mmHg
Rattus norvegicus [35]
  Heart rate: 386 beats min-1

From ChEMBL document CHEMBL1122835, “Synthesis and pharmacology of the potent angiotensin-converting enzyme inhibitor N-[1(S)-(ethoxycarbonyl)-3-phenylpropyl]-(S)-alanyl-(S)-pyroglutamic acid” (J Med Chem, 1985)
